The results in this text go back to ChEMBL document CHEMBL4257503, “N-Acetyl-3-aminopyrazoles block the non-canonical NF-kB cascade by selectively inhibiting NIK” (Medchemcomm, 2018).

Molecules are shown by their SMILES.

The target in data set [1] is Serine/threonine-protein kinase pim-1 (Homo sapiens, UniProt P11309). Nature of the data set: Inhibition of PIM1 (unknown origin).
Data set [2] deals with Insulin receptor (Homo sapiens, UniProt P06213). Nature of the data set: Inhibition of INSR (unknown origin).
Chain of Insulin receptor (P06213 28-758 limits assumed): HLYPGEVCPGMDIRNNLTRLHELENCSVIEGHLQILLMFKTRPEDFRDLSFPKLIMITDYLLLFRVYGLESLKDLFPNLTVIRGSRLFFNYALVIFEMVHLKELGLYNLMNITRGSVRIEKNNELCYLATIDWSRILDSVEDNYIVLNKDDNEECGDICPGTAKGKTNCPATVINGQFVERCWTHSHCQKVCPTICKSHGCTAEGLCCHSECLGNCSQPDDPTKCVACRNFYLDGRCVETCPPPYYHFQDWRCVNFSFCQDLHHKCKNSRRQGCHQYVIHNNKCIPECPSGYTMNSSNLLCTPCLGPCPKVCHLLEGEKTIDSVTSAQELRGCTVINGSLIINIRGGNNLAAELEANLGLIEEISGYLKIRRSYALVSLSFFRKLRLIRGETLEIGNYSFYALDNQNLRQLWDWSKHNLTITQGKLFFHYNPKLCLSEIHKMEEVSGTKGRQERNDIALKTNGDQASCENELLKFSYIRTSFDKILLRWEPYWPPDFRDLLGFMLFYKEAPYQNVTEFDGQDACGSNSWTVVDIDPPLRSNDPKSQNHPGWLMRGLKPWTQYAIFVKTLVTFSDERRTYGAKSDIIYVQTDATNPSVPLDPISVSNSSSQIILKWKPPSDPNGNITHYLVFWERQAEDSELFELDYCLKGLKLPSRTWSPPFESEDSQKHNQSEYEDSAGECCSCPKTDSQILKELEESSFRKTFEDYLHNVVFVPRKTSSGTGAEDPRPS
Chain of Insulin receptor (P06213 763-1382 limits assumed): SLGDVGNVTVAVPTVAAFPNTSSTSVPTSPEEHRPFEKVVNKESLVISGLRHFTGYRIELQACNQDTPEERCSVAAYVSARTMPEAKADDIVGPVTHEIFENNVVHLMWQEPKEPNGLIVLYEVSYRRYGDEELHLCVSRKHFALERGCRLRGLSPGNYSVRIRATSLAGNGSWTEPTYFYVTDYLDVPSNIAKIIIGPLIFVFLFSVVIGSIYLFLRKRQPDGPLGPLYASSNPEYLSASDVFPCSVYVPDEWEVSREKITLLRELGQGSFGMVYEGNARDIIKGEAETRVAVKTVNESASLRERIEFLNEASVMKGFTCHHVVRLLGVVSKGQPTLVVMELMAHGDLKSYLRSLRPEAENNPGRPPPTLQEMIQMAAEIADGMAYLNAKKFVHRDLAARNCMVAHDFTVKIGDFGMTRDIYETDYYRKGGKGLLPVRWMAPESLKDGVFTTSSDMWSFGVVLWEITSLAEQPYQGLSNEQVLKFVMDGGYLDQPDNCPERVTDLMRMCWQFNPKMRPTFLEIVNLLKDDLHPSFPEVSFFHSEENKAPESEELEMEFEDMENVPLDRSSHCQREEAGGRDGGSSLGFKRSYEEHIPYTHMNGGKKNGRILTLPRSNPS
The species entered for data set [3] is Homo sapiens. Nature of the data set: Inhibition of NFkappaB activation in human SKBR3 cells at 100 uM after 6 hrs by dual luciferase reporter gene assay relative to control. It is filed as cell-based. In a few lines:
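Cells were nucleofected with the pGL4.32 NF-κB-RE firefly luciferase and pGL4.74 TK-Renilla plasmids (3 µg, 10:1 ratio) and cultured for 24 h at 37 °C. Compound (10, 25, 50 or 100 µM) was then added for 6 h. Firefly luminescence was normalised to Renilla from the same sample and expressed as % of vehicle control. Means ± SD of three independent experiments.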

Data set [4] addresses 3-phosphoinositide-dependent protein kinase 1 (Homo sapiens, UniProt O15530). Nature of the data set: Inhibition of PDK1 (unknown origin).
Data set [5] is described as follows: Octanol/phosphate buffered saline partition coefficient, log D of the compound at pH 7.4. It is filed as physicochemical.
Data set [6] in a line: Cytotoxicity against human EJM cells assessed as cell viability at 25 uM after 6 hrs by CellTiter Glo luminescent assay relative to control. The format is cell-based. Conditions: read-out: Activity. In a few lines:
(§1)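 Cells seeded at 5 x 10^3 per well and exposed for 6 h to the compound (10, 25, 50 or 100 µM) or to DMSO vehicle. Viability was read as intracellular ATP by CellTiter Glo luminescence.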

In data set [7] the target is Serine/threonine-protein kinase PAK 1 (Homo sapiens, UniProt Q13153). Nature of the data set: Inhibition of PAK1 (unknown origin).
Data set [8] concerns the target Serine/threonine-protein kinase 4 (Homo sapiens, UniProt Q13043). Nature of the data set: Inhibition of MST1 (unknown origin).
Data set [9] addresses Cyclin-Y/Cyclin-dependent kinase 16 (Homo sapiens, UniProt Q00536). Nature of the data set: Inhibition of PCTAIRE1/cyclinY (unknown origin). The format is protein-complex assay.
Data set [10] addresses Tyrosine-protein kinase JAK1 (Homo sapiens, UniProt P23458). Nature of the data set: Inhibition of JAK1 (unknown origin).
For data set [11], the target named is Receptor-type tyrosine-protein kinase FLT3 (Homo sapiens, UniProt P36888). Nature of the data set: Inhibition of wild-type FLT3 (unknown origin).
Chain of Receptor-type tyrosine-protein kinase FLT3 (P36888 whole entry): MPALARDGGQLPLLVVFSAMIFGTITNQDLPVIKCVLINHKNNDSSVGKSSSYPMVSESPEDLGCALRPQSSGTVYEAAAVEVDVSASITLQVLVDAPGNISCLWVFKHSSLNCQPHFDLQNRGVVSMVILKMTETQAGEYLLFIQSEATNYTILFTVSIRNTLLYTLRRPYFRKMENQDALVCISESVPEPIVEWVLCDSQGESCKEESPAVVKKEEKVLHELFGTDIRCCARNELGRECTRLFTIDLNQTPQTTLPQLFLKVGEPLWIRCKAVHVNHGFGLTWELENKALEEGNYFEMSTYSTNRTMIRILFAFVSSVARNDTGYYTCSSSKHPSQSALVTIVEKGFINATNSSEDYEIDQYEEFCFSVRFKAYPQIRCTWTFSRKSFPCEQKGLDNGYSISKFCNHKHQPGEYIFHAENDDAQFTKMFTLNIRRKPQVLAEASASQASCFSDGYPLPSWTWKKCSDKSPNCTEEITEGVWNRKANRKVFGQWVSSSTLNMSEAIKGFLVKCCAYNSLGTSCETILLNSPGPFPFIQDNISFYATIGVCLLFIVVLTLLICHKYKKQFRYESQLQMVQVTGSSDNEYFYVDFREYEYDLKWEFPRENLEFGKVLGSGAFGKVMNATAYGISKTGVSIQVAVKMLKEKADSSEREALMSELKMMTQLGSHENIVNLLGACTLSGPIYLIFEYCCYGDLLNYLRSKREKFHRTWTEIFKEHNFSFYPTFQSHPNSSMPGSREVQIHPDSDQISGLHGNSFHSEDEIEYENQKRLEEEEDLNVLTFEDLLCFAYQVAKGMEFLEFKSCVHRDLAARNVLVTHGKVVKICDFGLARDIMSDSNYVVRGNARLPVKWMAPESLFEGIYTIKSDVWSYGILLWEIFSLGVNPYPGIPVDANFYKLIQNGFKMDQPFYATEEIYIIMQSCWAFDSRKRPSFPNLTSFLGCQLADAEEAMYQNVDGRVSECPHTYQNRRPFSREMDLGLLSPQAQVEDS
Data set [12] deals with Calcium/calmodulin-dependent protein kinase kinase 1 (Homo sapiens, UniProt Q8N5S9). Nature of the data set: Inhibition of CAMKK1 (unknown origin).
Chain of Calcium/calmodulin-dependent protein kinase kinase 1 (Q8N5S9 whole entry): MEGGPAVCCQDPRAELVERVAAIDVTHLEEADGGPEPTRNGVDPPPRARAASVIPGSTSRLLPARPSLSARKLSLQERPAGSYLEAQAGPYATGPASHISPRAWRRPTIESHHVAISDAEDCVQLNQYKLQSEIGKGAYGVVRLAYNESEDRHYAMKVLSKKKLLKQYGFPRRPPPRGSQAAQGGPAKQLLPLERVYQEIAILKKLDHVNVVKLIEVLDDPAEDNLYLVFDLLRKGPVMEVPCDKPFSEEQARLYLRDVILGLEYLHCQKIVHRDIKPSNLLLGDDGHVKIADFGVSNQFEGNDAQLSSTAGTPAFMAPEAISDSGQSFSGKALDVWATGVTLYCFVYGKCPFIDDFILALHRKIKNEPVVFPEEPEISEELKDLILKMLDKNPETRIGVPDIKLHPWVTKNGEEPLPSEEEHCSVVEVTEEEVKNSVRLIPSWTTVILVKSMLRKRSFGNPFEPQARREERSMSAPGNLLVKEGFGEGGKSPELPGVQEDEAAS
Data set [13] concerns the target SRSF protein kinase 2 (Homo sapiens, UniProt P78362). Nature of the data set: Inhibition of SRPK2 (unknown origin).
Data set [14] can be described thus: Stability in human liver microsomes at 1 uM in presence of NADPH cofactor. It is filed as ADME, microsome. Conditions: read-out: Stability.
In data set [15] the target is Dual specificity tyrosine-phosphorylation-regulated kinase 1A (Homo sapiens, UniProt Q13627). Nature of the data set: Inhibition of DYRK1A (unknown origin).
The nature of data set [16]: Cytotoxicity against human MDA-MB-231 cells assessed as cell viability at 100 uM after 6 hrs by CellTiter Glo luminescent assay relative to control. The format is cell-based. Conditions: read-out: Activity. The method, boiled down:
as §1

Data set [17] deals with Death-associated protein kinase 1 (Homo sapiens, UniProt P53355). Nature of the data set: Inhibition of DAPK1 (unknown origin).
Data set [18] has as its target T1, Inhibitor of nuclear factor kappa-B kinase subunit alpha (Homo sapiens, UniProt O15111).
T1 sequence (O15111 whole entry): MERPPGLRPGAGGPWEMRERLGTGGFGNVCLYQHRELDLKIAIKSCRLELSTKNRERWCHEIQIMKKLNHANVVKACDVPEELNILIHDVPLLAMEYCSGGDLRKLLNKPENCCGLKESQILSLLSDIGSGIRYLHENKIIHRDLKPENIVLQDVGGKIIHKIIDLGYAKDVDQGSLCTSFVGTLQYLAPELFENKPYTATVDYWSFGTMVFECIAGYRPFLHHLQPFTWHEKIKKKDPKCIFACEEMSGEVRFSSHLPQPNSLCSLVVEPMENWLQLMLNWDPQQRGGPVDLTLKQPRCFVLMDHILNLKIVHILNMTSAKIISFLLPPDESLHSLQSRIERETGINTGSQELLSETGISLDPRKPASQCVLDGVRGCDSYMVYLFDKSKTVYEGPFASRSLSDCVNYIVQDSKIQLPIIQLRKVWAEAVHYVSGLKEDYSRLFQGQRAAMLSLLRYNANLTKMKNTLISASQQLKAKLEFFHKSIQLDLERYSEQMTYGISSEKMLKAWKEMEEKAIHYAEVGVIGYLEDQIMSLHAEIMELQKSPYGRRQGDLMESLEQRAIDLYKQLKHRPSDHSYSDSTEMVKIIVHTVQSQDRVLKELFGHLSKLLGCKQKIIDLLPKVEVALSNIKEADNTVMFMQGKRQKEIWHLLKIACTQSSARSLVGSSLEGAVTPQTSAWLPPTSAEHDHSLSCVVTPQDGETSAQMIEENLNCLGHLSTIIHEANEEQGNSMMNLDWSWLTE
Nature of the data set: Inhibition of recombinant full length human His-tagged IKKalpha expressed in baculovirus expression system using ERLLDDRHDSGLDSMKDEE peptide as substrate measured after 60 mins by ADP-Glo kinase assay. The method, boiled down: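 Recombinant human IKKα, peptide substrate 100 µM, enzyme 8 ng/µL, ATP 1 µM in Tris-HCl pH 7.5 buffer with MgCl2, MnCl2, DTT, Na3VO4, BSA; 25°C, 60 min; ADP-Glo luminescence. Ten concentrations 0.005–100 µM; IC50 by nonlinear regression; means ± SD of three independent experiments.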

Data set [19] concerns the target Mitogen-activated protein kinase kinase kinase 11 (Homo sapiens, UniProt Q16584). Nature of the data set: Inhibition of MAP3K11 (unknown origin).

Chain of Mitogen-activated protein kinase kinase kinase 11 (Q16584 whole entry): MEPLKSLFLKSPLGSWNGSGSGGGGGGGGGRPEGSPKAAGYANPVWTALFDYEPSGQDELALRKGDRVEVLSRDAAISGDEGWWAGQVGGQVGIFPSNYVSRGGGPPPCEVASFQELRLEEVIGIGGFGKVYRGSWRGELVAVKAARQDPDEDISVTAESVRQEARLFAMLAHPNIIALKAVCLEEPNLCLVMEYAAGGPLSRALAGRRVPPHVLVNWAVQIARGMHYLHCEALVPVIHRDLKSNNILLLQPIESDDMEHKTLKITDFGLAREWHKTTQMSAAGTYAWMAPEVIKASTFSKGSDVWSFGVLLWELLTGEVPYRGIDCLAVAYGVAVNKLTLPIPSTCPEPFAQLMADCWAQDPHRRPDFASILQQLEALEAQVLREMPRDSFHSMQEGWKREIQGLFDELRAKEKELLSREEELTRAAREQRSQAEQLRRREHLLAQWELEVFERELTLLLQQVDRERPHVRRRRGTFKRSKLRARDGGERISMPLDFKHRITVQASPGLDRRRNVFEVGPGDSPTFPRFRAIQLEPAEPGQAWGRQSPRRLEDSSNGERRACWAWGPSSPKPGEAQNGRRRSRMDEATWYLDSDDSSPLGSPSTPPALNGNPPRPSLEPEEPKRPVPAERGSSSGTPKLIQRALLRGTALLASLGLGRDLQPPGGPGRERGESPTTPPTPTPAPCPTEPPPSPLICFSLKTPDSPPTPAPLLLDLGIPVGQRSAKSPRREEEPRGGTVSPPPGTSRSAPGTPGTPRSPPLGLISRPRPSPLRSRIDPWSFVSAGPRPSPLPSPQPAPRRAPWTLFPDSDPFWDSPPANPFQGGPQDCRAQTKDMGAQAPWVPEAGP
Chain of Serine/threonine-protein kinase pim-1 (P11309 whole entry): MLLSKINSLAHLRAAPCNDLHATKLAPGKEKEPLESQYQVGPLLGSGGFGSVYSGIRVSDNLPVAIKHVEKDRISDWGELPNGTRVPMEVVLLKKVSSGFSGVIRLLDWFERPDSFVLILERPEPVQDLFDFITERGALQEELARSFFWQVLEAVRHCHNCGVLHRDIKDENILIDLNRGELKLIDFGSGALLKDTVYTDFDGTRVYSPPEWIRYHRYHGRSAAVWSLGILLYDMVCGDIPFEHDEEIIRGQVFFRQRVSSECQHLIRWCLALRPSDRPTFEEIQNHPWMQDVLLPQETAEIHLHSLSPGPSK
Chain of 3-phosphoinositide-dependent protein kinase 1 (O15530 whole entry): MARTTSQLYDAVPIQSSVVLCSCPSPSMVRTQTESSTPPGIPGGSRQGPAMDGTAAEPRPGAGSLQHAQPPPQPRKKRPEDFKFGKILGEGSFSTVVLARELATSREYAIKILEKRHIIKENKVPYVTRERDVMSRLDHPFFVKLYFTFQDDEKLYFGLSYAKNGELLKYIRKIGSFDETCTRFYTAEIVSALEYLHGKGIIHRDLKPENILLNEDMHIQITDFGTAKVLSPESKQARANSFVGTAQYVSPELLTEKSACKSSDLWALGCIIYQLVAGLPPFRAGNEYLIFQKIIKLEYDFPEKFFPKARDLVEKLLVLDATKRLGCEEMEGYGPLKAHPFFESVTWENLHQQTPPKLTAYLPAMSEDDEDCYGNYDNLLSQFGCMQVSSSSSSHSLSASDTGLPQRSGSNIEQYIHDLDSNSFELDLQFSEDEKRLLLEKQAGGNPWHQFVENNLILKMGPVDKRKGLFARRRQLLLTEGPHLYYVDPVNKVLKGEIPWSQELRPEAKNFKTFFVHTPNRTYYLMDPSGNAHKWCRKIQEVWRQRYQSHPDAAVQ
Chain of Serine/threonine-protein kinase 4 (Q13043 whole entry): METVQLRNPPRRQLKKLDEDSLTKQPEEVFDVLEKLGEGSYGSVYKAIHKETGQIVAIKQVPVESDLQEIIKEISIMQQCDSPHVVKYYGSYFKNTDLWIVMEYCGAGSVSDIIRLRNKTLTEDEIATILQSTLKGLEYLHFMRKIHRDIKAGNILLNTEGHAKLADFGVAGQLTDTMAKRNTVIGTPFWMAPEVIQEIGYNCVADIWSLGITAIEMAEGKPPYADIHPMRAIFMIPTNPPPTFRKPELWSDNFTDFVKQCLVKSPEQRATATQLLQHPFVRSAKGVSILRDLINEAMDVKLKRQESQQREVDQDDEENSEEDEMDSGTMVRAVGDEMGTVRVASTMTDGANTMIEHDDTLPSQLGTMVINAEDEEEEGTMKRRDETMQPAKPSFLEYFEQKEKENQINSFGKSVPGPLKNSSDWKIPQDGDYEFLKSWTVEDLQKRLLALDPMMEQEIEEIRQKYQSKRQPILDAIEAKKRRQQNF

Turning to `CC(=O)n1nc(C)c(-c2ccc(Cl)c(Cl)c2)c1N`, the half-inhibitory concentration (IC50) in [1], in data set [2], in data set [4], in data set [7], in data set [8] and in data set [9] was > 100 µM throughout. Further, the half-inhibitory concentration (IC50) in [10], in [11], in [12], in data set [13], in [15] and in data set [17] was > 100 µM each time. Besides, the 50% inhibitory concentration (IC50) in data set [18] and in data set [19] was > 100 µM each time. In data set [3], this molecule showed an inhibition of 3.9%. In addition, the logD in data set [5] came to 4.09. In data set [6], the viability at 6 h, 25 µM was ≥ 80%. Besides, the remaining at 1 µM in data set [14] is 1%. Besides, the viability at 6 h, 100 µM in data set [16] was ≥ 80%.
